Experimental findings from ChEMBL document CHEMBL4052615, “Discovery of 4-amino-3-arylsulfoquinolines, a novel non-acetylenic chemotype of metabotropic glutamate 5 (mGlu5) receptor negative allosteric modulators” (Eur J Med Chem, 2017) are described below.

The target of this experiment is Metabotropic glutamate receptor 5 (Homo sapiens, UniProt P41594). Kind of experiment: Displacement of [3H]M-MPEP from mGluR5 (unknown origin) at 1 uM measured after 60 mins relative to control. The method in brief: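 Rat cerebrocortical membranes or membranes from A18 cells expressing human mGlu5a, incubated with [³H]M-MPEP and test compound at 1 µM in 50 mM Tris pH 7.6 with 2 mM MgCl₂ and 2 mM CaCl₂, 60 min at 25°C. Non-specific binding was taken with […]. Result is % displacement, run in duplicate or triplicate.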
For orientation: Displacement assays read how much labelled ligand stays bound in the presence of the test substance.

Chain of Metabotropic glutamate receptor 5 (P41594 21-1212 limits assumed): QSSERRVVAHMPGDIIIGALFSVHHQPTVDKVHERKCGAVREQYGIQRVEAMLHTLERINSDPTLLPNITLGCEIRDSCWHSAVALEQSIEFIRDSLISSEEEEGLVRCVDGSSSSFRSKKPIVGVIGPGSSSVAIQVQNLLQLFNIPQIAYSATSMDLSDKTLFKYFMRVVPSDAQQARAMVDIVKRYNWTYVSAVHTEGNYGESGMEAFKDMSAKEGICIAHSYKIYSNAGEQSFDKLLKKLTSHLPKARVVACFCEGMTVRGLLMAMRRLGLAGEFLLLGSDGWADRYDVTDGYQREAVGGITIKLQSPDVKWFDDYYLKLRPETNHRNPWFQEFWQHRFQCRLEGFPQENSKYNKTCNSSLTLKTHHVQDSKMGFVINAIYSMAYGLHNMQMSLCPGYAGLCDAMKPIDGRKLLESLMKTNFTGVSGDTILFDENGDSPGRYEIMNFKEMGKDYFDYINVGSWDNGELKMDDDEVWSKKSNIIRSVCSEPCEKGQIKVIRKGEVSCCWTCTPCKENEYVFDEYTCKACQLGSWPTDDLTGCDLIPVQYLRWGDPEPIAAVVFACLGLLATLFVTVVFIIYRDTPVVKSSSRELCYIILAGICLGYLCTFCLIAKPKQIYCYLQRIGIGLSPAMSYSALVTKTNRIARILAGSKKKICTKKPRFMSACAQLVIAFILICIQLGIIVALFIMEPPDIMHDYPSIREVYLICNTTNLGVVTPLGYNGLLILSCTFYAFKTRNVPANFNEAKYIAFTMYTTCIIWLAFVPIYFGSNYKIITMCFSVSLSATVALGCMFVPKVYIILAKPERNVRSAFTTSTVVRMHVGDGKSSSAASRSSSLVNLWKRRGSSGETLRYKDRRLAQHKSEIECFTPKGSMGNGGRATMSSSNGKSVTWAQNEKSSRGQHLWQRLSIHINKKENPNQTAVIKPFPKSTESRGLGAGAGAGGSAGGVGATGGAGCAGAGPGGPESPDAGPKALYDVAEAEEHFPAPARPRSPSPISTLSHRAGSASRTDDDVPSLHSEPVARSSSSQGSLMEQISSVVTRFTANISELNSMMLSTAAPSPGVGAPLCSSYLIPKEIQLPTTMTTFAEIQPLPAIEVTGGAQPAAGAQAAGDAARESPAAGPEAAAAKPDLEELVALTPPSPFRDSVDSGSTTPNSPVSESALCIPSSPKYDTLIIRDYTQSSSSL

The term inhibition denotes the drop in the measured response relative to a control, in per cent. With `CC1CCN(c2c(S(=O)(=O)c3cccc(F)c3)cnc3c(F)cccc23)CC1`, the inhibition came to 62%.

In the case of `Cc1cc(C)cc(S(=O)(=O)c2cnc3cc(F)ccc3c2N2CCC(C)CC2)c1`, the inhibition is 80%.

On to `O=S(=O)(c1cc(F)cc(F)c1)c1cnc2cc(F)ccc2c1N1CCSCC1`, for which the inhibition is 78.4%.

Regarding `COc1ccc2ncc(S(=O)(=O)c3ccc(OC)c(OC)c3)c(N3CCOCC3)c2c1`, the inhibition worked out at 1%.

In the case of `O=S(=O)(c1ccc(Cl)c(Cl)c1)c1cnc2c(F)cccc2c1N1CCOCC1`, the inhibition worked out at 86%.

`COc1ccc2ncc(S(=O)(=O)c3ccc(Cl)cc3)c(N3CCOCC3)c2c1`: the inhibition was 93%.

For the compound `COc1ccc(S(=O)(=O)c2cnc3ccc(F)cc3c2N2CCOCC2)cc1Cl`, the inhibition turned out to be 26%.

For `COCC1CCN(c2c(S(=O)(=O)c3cccc(F)c3)cnc3cc(F)ccc23)CC1`, the inhibition stood at 70.5%.

In the case of `CC1CCN(c2c(S(=O)(=O)c3ccc(F)c(Cl)c3)cnc3cc(Cl)ccc23)CC1`, the inhibition is 94%.

Take `O=S(=O)(c1ccc(Cl)c(Cl)c1)c1cnc2cc(F)ccc2c1N1CCOCC1`: the inhibition came out at 86%.

Consider `Cc1ccc(S(=O)(=O)c2cnc3ccc(F)cc3c2N2CCC(C)CC2)cc1F`, for which the inhibition was 86%.

With `O=S(=O)(c1ccc(F)c(Cl)c1)c1cnc2ccc(Cl)cc2c1N1CCOCC1`, the inhibition is 39%.

As for `Cc1ccc(S(=O)(=O)c2cnc3ccc(Cl)cc3c2N2CCOCC2)cc1Cl`, the inhibition stood at 53%.

With `COc1ccc(S(=O)(=O)c2cnc3ccc(F)cc3c2N2CCC(C)CC2)cc1Cl`, the inhibition turned out to be 82%.

In the case of `Cc1ccc(S(=O)(=O)c2cnc3ccc(C)cc3c2N2CCOCC2)cc1`, the inhibition came to 66%.

Consider `COc1ccc2ncc(S(=O)(=O)c3cc(Cl)cc(Cl)c3)c(N3CCOCC3)c2c1`, for which the inhibition is 23%.

As to `Cc1ccc(S(=O)(=O)c2cnc3c(F)cccc3c2N2CCOCC2)cc1`, the inhibition was 23%.

Take `COc1ccc2ncc(S(=O)(=O)c3cccc(C#N)c3)c(N3CCC(C)CC3)c2c1`: the inhibition is 90%.

On to `CC1CCN(c2c(S(=O)(=O)c3ccc(Cl)cc3)cnc3c(F)cccc23)CC1`, for which the inhibition is 85%.

As for `CC1CCN(c2c(S(=O)(=O)c3cccc(C#N)c3)cnc3cc(F)ccc23)CC1`, the inhibition is 92 to 92.4%.

On to `CCOC(=O)C1CCN(c2c(S(=O)(=O)c3ccccc3)cnc3ccccc23)CC1`, for which the inhibition is 33%.

Take `CC1CCN(c2c(S(=O)(=O)c3ccc(F)cc3)cnc3ccc(Cl)cc23)CC1`: the inhibition was found to be 89%.

As to `O=S(=O)(c1ccccc1)c1cnc2ccc(F)cc2c1N1CCOCC1`, the inhibition was found to be 81%.

Turning to `COc1ccc(S(=O)(=O)c2cnc3ccc(Cl)cc3c2N2CCOCC2)cc1Cl`, the inhibition turned out to be 33%.

Turning to `O=S(=O)(c1ccc(F)c(F)c1)c1cnc2ccc(Cl)cc2c1N1CCOCC1`, the inhibition is 2%.

For the compound `Cc1cc(C)cc(S(=O)(=O)c2cnc3cc(F)ccc3c2N2CCOCC2)c1`, the inhibition was found to be 58%.

For the compound `Cc1ccc(S(=O)(=O)c2cnc3ccc(F)cc3c2N2CCOCC2)cc1Cl`, the inhibition was 69%.

For `COCC1CCN(c2c(S(=O)(=O)c3cccc(C#N)c3)cnc3cc(F)ccc23)CC1`, the inhibition is 91%.

As for `Cc1ccc(S(=O)(=O)c2cnc3cc(F)ccc3c2N2CCC(C)CC2)cc1`, the inhibition turned out to be 88%.

For `COc1cccc(S(=O)(=O)c2cnc3ccc(Cl)cc3c2N2CCOCC2)c1`, the inhibition came out at 28%.

In the case of `COc1ccc(S(=O)(=O)c2cnc3cc(Cl)ccc3c2N2CCC(C)CC2)cc1`, the inhibition amounted to 79%.

Consider `Cc1ccc(S(=O)(=O)c2cnc3cc(F)ccc3c2N2CCC(C)CC2)cc1Cl`, for which the inhibition is 93%.

Consider `CC1CCN(c2c(S(=O)(=O)c3cc(F)cc(F)c3)cnc3ccc(Cl)cc23)CC1`, for which the inhibition was 93%.

With `COc1ccc(S(=O)(=O)c2cnc3cc(Cl)ccc3c2N2CCC(C)CC2)cc1OC`, the inhibition is 93%.

As to `Cc1ccc(S(=O)(=O)c2cnc3cc(F)ccc3c2N2CCOCC2)cc1`, the inhibition is 33%.

`CC1CCN(c2c(S(=O)(=O)c3ccc(F)cc3)cnc3ccc(F)cc23)CC1`: the inhibition was 87%.

Turning to `N#Cc1ccc(S(=O)(=O)c2cnc3ccc(Cl)cc3c2N2CCOCC2)cc1`, the inhibition came out at 4%.

Consider `CC1CCN(c2c(S(=O)(=O)c3ccc(F)cc3)cnc3c(F)cccc23)CC1`, for which the inhibition was determined as 26%.

As for `Cc1ccc2ncc(S(=O)(=O)c3cccc(Cl)c3)c(N3CCC(C)CC3)c2c1`, the inhibition turned out to be 91%.

As to `O=S(=O)(c1ccc(F)c(Cl)c1)c1cnc2ccc(F)cc2c1N1CCOCC1`, the inhibition came out at 58%.

On to `O=S(=O)(c1ccc(Cl)cc1)c1cnc2ccc(Cl)cc2c1N1CCOCC1`, for which the inhibition was 15%.

As to `O=S(=O)(c1cccc(Cl)c1)c1cnc2ccc(Cl)cc2c1N1CCOCC1`, the inhibition amounted to 24%.

For `CC1CCN(c2c(S(=O)(=O)c3ccc(Cl)cc3)cnc3cc(Cl)ccc23)CC1`, the inhibition worked out at 91%.

Turning to `Cc1ccc2ncc(S(=O)(=O)c3cc(Cl)cc(Cl)c3)c(N3CCC(C)CC3)c2c1`, the inhibition is 75%.

Consider `O=S(=O)(c1ccc(F)cc1)c1cnc2cc(Cl)ccc2c1N1CCOCC1`, for which the inhibition worked out at 14%.

With `COc1ccc(S(=O)(=O)c2cnc3cc(Cl)ccc3c2N2CCOCC2)cc1OC`, the inhibition turned out to be 4%.

Consider `Cc1ccc(S(=O)(=O)c2cnc3cc(F)ccc3c2N2CCOCC2)cc1Cl`, for which the inhibition was found to be 84%.

Take `Cc1ccc2ncc(S(=O)(=O)c3cccc(C#N)c3)c(N3CCC(C)CC3)c2c1`: the inhibition stood at 52%.

For the compound `O=S(=O)(c1ccc(Cl)cc1)c1cnc2cc(Cl)ccc2c1N1CCOCC1`, the inhibition was 55%.

For `COc1ccc(S(=O)(=O)c2cnc3ccc(C)cc3c2N2CCC(C)CC2)cc1Cl`, the inhibition is 93%.

`COc1ccc2ncc(S(=O)(=O)c3cccc(Cl)c3)c(N3CCC(C)CC3)c2c1`: the inhibition was -3%.

On to `O=S(=O)(c1ccc(Cl)c(Cl)c1)c1cnc2ccc(F)cc2c1N1CCOCC1`, for which the inhibition is 68%.

Take `COc1ccc(S(=O)(=O)c2cnc3ccc(C)cc3c2N2CCOCC2)cc1Cl`: the inhibition worked out at 58%.

For the compound `COc1ccc(S(=O)(=O)c2cnc3cc(F)ccc3c2N2CCOCC2)cc1Cl`, the inhibition came to 53%.

Regarding `CC1CCN(c2c(S(=O)(=O)c3ccccc3)cnc3c(F)cccc23)CC1`, the inhibition was determined as 13%.

Take `Cc1ccc(S(=O)(=O)c2cnc3c(F)cccc3c2N2CCOCC2)cc1F`: the inhibition is 73%.

As for `O=S(=O)(c1ccccc1)c1cnc2cc(F)ccc2c1N1CCOCC1`, the inhibition is 4%.

`COc1ccc2ncc(S(=O)(=O)c3cc(F)cc(F)c3)c(N3CCC(C)CC3)c2c1`: the inhibition turned out to be 30%.

As for `Cc1ccc2ncc(S(=O)(=O)c3ccc(Cl)c(Cl)c3)c(N3CCC(C)CC3)c2c1`, the inhibition came to 82%.

For `Cc1ccc(S(=O)(=O)c2cnc3cc(Cl)ccc3c2N2CCC(C)CC2)cc1F`, the inhibition turned out to be 85%.

Regarding `COCC1CCN(c2c(S(=O)(=O)c3cc(F)cc(F)c3)cnc3cc(F)ccc23)CC1`, the inhibition was 83%.

On to `CC1CCN(c2c(S(=O)(=O)c3ccccc3)cnc3ccc(Cl)cc23)CC1`, for which the inhibition is 59%.

For the compound `CC1CCN(c2c(S(=O)(=O)c3ccc(Cl)c(Cl)c3)cnc3c(F)cccc23)CC1`, the inhibition amounted to 95%.

For the compound `Cc1ccc2ncc(S(=O)(=O)c3ccc(F)cc3)c(N3CCC(C)CC3)c2c1`, the inhibition is 90%.

With `Cc1ccc2ncc(S(=O)(=O)c3ccc(C)c(C)c3)c(N3CCC(C)CC3)c2c1`, the inhibition was found to be 90%.

Consider `Cc1ccc2ncc(S(=O)(=O)c3cc(Cl)cc(Cl)c3)c(N3CCOCC3)c2c1`, for which the inhibition came out at 70%.

On to `COc1ccc2ncc(S(=O)(=O)c3ccc(OC)c(OC)c3)c(N3CCC(C)CC3)c2c1`, for which the inhibition is -3%.

Consider `CC1CCN(c2c(S(=O)(=O)c3cc(F)cc(F)c3)cnc3c(F)cccc23)CC1`, for which the inhibition amounted to 9%.

Turning to `Cc1ccc2ncc(S(=O)(=O)c3ccc(C)c(Cl)c3)c(N3CCOCC3)c2c1`, the inhibition came to 75%.

As for `N#Cc1cccc(S(=O)(=O)c2cnc3cc(F)ccc3c2N2CCSCC2)c1`, the inhibition was found to be 80.9%.

Take `Cc1ccc2ncc(S(=O)(=O)c3cccc(C#N)c3)c(N3CCOCC3)c2c1`: the inhibition was found to be 58%.

With `Cc1ccc2ncc(S(=O)(=O)c3ccc(Cl)cc3)c(N3CCOCC3)c2c1`, the inhibition was 89%.

`O=S(=O)(c1cccc(F)c1)c1cnc2cc(F)ccc2c1N1CCSCC1`: the inhibition is 62.7%.

In the case of `Cc1ccc(S(=O)(=O)c2cnc3cc(Cl)ccc3c2N2CCC(C)CC2)cc1`, the inhibition was found to be 94%.

Regarding `CC1CCN(c2c(S(=O)(=O)c3cccc(F)c3)cnc3ccc(Cl)cc23)CC1`, the inhibition was found to be 58%.

As to `CC1CCN(c2c(S(=O)(=O)c3ccc(C#N)cc3)cnc3ccc(Cl)cc23)CC1`, the inhibition turned out to be 31%.

Take `COc1ccc(S(=O)(=O)c2cnc3cc(F)ccc3c2N2CCC(C)CC2)cc1OC`: the inhibition was 83%.

Consider `O=S(=O)(c1ccc(F)c(F)c1)c1cnc2ccc(F)cc2c1N1CCOCC1`, for which the inhibition is 10%.

Turning to `O=S(=O)(c1ccc(F)cc1)c1cnc2cc(F)ccc2c1N1CCOCC1`, the inhibition came out at 29%.

`N#Cc1cccc(S(=O)(=O)c2cnc3cc(F)ccc3c2N2CCOCC2)c1`: the inhibition was 71 to 71.4%.

In the case of `Cc1ccc(S(=O)(=O)c2cnc3cc(Cl)ccc3c2N2CCC(C)CC2)cc1C`, the inhibition came out at 86%.

Take `Cc1ccc(S(=O)(=O)c2cnc3ccc(Cl)cc3c2N2CCC(C)CC2)cc1F`: the inhibition came to 68%.

In the case of `O=S(=O)(c1ccccc1)c1cnc2ccccc2c1N1CCCC1`, the inhibition was determined as 7.1%.

Turning to `Cc1ccc(S(=O)(=O)c2cnc3cc(Cl)ccc3c2N2CCOCC2)cc1F`, the inhibition turned out to be 38%.

On to `Cc1cc(C)cc(S(=O)(=O)c2cnc3ccc(C)cc3c2N2CCOCC2)c1`, for which the inhibition was 47%.

`CC1CCN(c2c(S(=O)(=O)c3cccc(C#N)c3)cnc3cc(Cl)ccc23)CC1`: the inhibition was 94%.

For `O=S(=O)(c1ccc(F)cc1)c1cnc2ccc(F)cc2c1N1CCOCC1`, the inhibition turned out to be 2%.
